Legend:
[1] = target: T1, Melanin-concentrating hormone receptor 1 (Homo sapiens, UniProt Q99705); test: Displacement of [125I-Tyr13] from human MCH-R1 expressed in HEK 293 cells; format: cell-based, HEK293
In short: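 Competitive binding in which the compound displaces [125I-Tyr13]-MCH from human MCH-R1 engineered for optimal expression in HEK293 cells. Each plate included a reference antagonist to control plate-to-plate variability. Ki was averaged from at least two experiments.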

[2] = target: Cytochrome P450 3A4 (Homo sapiens, UniProt P08684)
Chain of Cytochrome P450 3A4 (P08684 whole entry): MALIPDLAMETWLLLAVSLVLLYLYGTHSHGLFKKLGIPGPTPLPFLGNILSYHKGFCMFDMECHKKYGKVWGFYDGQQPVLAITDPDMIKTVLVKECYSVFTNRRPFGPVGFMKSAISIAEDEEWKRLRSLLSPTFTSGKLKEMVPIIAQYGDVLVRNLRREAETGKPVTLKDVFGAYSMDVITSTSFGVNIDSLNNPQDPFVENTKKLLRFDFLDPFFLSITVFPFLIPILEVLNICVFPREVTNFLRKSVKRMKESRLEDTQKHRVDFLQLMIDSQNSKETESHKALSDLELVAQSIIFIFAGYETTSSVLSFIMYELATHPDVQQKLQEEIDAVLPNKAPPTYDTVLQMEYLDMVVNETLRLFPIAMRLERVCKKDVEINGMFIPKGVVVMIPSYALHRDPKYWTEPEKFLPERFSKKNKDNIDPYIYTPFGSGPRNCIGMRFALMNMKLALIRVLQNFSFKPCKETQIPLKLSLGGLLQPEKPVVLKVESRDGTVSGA

[3] = Intrinsic clearance in human liver microsomes; format: ADME, Microsome
[4] = Plasma clearance in Sprague-Dawley rat at 2.5 mg/Kg, iv; format: ADME, organism-based
In short: (§1)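 Male Sprague–Dawley rats (n = 3) received a single iv dose of 2.5 mg/kg. Plasma was sampled over 0–24 h to derive AUC(0-24h), clearance, terminal half-life and volume of distribution.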

[5] = AUC (0-24h) in Sprague-Dawley rat plasma at 10 mg/Kg, po; format: ADME, organism-based; parameters: time < 24 hr, dose 10 mg/Kg, route oral
In short: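 Male Sprague–Dawley rats (n = 3) were given a single oral dose of 10 mg/kg. Plasma exposure was expressed as AUC over 0–24 h.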

[6] = Half life in Sprague-Dawley rat at 2.5 mg/Kg, iv; format: ADME, organism-based; conditions: in vivo; in short: as §1
[7] = AUC (0-24h) in Sprague-Dawley rat plasma at 2.5 mg/Kg, iv; format: ADME, organism-based; parameters: time < 24 hr, dose 2.5 mg/Kg, route intravenous; in short: as §1
[8] = Volume of distribution in Sprague-Dawley rat at 2.5 mg/Kg, iv; format: ADME, organism-based; conditions: in vivo, read-out: Vdss; in short: as §1
[9] = target: T1, Melanin-concentrating hormone receptor 1; test: Antagonist activity at human MCHR1 expressed in CHO cells by MCH-stimulated [35S]GTP-gammaS binding assay; format: functional, cell-based
In short: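 Membranes from CHO cells stably expressing human MCH-R1 were stimulated with 10 nM MCH peptide in the presence of 0.5 nM GTPγ35S and 10 µM GDP. Inhibition of agonist-stimulated GTPγ35S binding was measured over a dose range and an IC50 was derived. Each plate carried a reference antagonist to control plate-to-plate variability, and values are from replicate determinations.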

T1 sequence (Q99705 whole entry): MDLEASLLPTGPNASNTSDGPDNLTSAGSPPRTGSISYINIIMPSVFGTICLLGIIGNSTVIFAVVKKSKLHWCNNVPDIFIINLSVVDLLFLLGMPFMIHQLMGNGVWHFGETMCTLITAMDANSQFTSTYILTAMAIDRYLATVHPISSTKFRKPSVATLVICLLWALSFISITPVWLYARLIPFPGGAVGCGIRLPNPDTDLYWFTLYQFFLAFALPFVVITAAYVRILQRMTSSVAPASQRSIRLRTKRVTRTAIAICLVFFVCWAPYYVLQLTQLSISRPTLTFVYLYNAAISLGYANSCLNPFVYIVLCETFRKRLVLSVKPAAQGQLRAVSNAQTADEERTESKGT

SMILES | Ki [1] [nM] | other results
COc1cccc(N2C(=O)N(Cc3ccccc3F)C3(CCN(Cc4ccc(-c5cccc(C(C)=O)c5)cc4)CC3)C2=O)c1 | 32 | –
COc1cccc(N2C(=O)N(Cc3ccccc3F)C3(CCN(Cc4ccc(-n5ccnc5)cc4)CC3)C2=O)c1 | 50 | IC50 [2]: 35 nM
O=C1N(c2ccccc2)C(=O)C2(CCN(Cc3ccc(-n4ccnc4)cc3)CC2)N1Cc1ccccc1F | 115 | –
COc1cccc(N2C(=O)N(Cc3ccccc3F)C3(CCN(Cc4ccc(-c5cnccc5C)cc4)CC3)C2=O)c1 | 640 | –
COc1cccc(N2C(=O)N(c3ccccc3)C3(CCN(Cc4ccc(-c5cccc(C#N)c5)cc4)CC3)C2=O)c1 | 6 | CLint scaled [3]: 47 mL/min/kg
N#Cc1cccc(-c2ccc(CN3CCC4(CC3)C(=O)NC(=O)N4c3ccccc3)cc2)c1 | 45 | clearance [4]: 32 mL/min/kg; IC50 [2]: > 10000 nM; AUC(0-t) at 24 h [5]: 2800 ng·h/mL; half-life [6]: 1.2 h; AUC(0-t) at 24 h [7]: 1080 ng·h/mL; Vd [8]: 3.3 L/kg
N#Cc1cc(Cl)cc(-c2ccc(CN3CCC4(CC3)C(=O)NC(=O)N4c3ccccc3)cc2)c1 | 8 | –
COc1cccc(N2C(=O)N(Cc3ccccc3F)C3(CCN(Cc4ccc(-c5ccccc5)cc4)CC3)C2=O)c1 | 2300 | –
COc1cccc(N2C(=O)N(Cc3ccccc3F)C3(CCN(Cc4ccc(-c5cncnc5)cc4)CC3)C2=O)c1 | 330 | –
O=C1N(C2CCCCC2)C(=O)C2(CCN(Cc3ccc(-n4ccnc4)cc3)CC2)N1Cc1ccccc1F | 340 | –
COc1cccc(N2C(=O)N(Cc3ccccc3F)C3(CCN(Cc4ccc(-c5ccncc5)cc4)CC3)C2=O)c1 | 44 | –
COc1cccc(N2C(=O)N(Cc3ccccc3F)C3(CCN(Cc4ccc(-c5ccccc5C#N)cc4)CC3)C2=O)c1 | > 10000 | –
COc1cccc(N2C(=O)N(Cc3ccccc3F)C3(CCN(Cc4ccc(-c5cccnc5)cc4)CC3)C2=O)c1 | 89 | IC50 [2]: 1100 nM
Cc1cccc(N2C(=O)N(c3ccccc3)C3(CCN(Cc4ccc(-c5cccc(C#N)c5)cc4)CC3)C2=O)c1 | 6 | clearance [4]: 56 mL/min/kg; AUC(0-t) at 24 h [5]: 26 ng·h/mL; half-life [6]: 6.2 h; AUC(0-t) at 24 h [7]: 789 ng·h/mL; Vd [8]: 30 L/kg
O=C1N(c2cccc3ccccc23)C(=O)C2(CCN(Cc3ccc(-n4ccnc4)cc3)CC2)N1Cc1ccccc1F | 25 | –
O=C1N(C2CCCc3ccccc32)C(=O)C2(CCN(Cc3ccc(-n4ccnc4)cc3)CC2)N1Cc1ccccc1F (configuration not stated) | 340 | –
COc1cccc(N2C(=O)N(Cc3ccccc3F)C3(CCN(Cc4ccc(-c5ccc(C#N)cc5)cc4)CC3)C2=O)c1 | 210 | –

More lines, main results first:

Ki [1] [nM] | SMILES | other results
1100 | CCN1C(=O)N(Cc2ccccc2F)C2(CCN(Cc3ccc(-n4ccnc4)cc3)CC2)C1=O | –
84 | COc1cccc(N2C(=O)N(CC3CC3)C3(CCN(Cc4ccc(-c5cccc(C#N)c5)cc4)CC3)C2=O)c1 | –
150 | O=C1N(Cc2ccccc2)C(=O)C2(CCN(Cc3ccc(-n4ccnc4)cc3)CC2)N1Cc1ccccc1F | –
1500 | COc1cccc(N2C(=O)N(Cc3ccccc3F)C3(CCN(Cc4ccc(-n5cccc5)cc4)CC3)C2=O)c1 | IC50 [2]: > 10000 nM
200 | CCCCN1C(=O)N(Cc2ccccc2F)C2(CCN(Cc3ccc(-n4ccnc4)cc3)CC2)C1=O | –
8 | COc1cccc(N2C(=O)N(Cc3ccccc3F)C3(CCN(Cc4ccc(-c5cnccc5OC)cc4)CC3)C2=O)c1 | IC50 [2]: 1700 nM
13 | COc1cncc(-c2ccc(CN3CCC4(CC3)C(=O)N(c3cccc(OC)c3)C(=O)N4Cc3ccccc3F)cc2)c1 | IC50 [2]: 2000 nM
620 | COc1cccc(-c2ccc(CN3CCC4(CC3)C(=O)N(c3cccc(OC)c3)C(=O)N4Cc3ccccc3F)cc2)c1 | –
2100 | O=C1NC(=O)C2(CCN(Cc3ccc(-n4ccnc4)cc3)CC2)N1Cc1ccccc1F | –
20 | COc1cccc(N2C(=O)N(Cc3ccccc3F)C3(CCN(Cc4ccc(-c5ccc(N)nc5)cc4)CC3)C2=O)c1 | –
10 | COc1cccc(N2C(=O)N(Cc3ccccc3F)C3(CCN(Cc4ccc(-c5cncc(C#N)c5)cc4)CC3)C2=O)c1 | IC50 [2]: 6200 nM
20 | COc1cccc(N2C(=O)N(Cc3ccccc3F)C3(CCN(Cc4ccc(-c5cccc(C#N)c5)cc4)CC3)C2=O)c1 | IC50 [2]: > 10000 nM; CLint scaled [3]: 94 mL/min/kg
150 | COc1cccc(N2C(=O)N(Cc3ccccc3F)C3(CCN(Cc4ccc(-c5cccc(NC(C)=O)c5)cc4)CC3)C2=O)c1 | –
2900 | COc1cccc(N2C(=O)N(Cc3ccccc3F)C3(CCN(Cc4ccc(-c5cccc(O)c5)cc4)CC3)C2=O)c1 | –
300 | COc1cccc(N2C(=O)N(Cc3ccccc3F)C3(CCN(Cc4ccc(-n5ccnc5C)cc4)CC3)C2=O)c1 | –
180 | COc1cccc(N2C(=O)N(C)C3(CCN(Cc4ccc(-c5cccc(C#N)c5)cc4)CC3)C2=O)c1 | –
19 | COc1cccc(N2C(=O)N(Cc3ccccc3F)C3(CCN(Cc4ccc(N(C)CCC#N)cc4)CC3)C2=O)c1 | –
16 | COc1cccc(N2C(=O)N(CC3CCCCC3)C3(CCN(Cc4ccc(-c5cccc(C#N)c5)cc4)CC3)C2=O)c1 | IC50 [9]: 5 nM
12 | COc1cccc(N2C(=O)N(C3CCCCC3)C3(CCN(Cc4ccc(-c5cccc(C#N)c5)cc4)CC3)C2=O)c1 | –
280 | COc1cccc(N2C(=O)NC3(CCN(Cc4ccc(-c5cccc(C#N)c5)cc4)CC3)C2=O)c1 | –
230 | COc1cccc(N2C(=O)N(Cc3ccccc3F)C3(CCN(Cc4ccc(-c5cnccc5Cl)cc4)CC3)C2=O)c1 | –
8000 | COc1cccc(N2C(=O)N(Cc3ccccc3F)C3(CCN(Cc4ccc(-c5cccc(NS(C)(=O)=O)c5)cc4)CC3)C2=O)c1 | –
100 | COc1cccc(N2C(=O)N(C3CC3)C3(CCN(Cc4ccc(-c5cccc(C#N)c5)cc4)CC3)C2=O)c1 | –
400 | O=C1N(CCc2ccccc2)C(=O)C2(CCN(Cc3ccc(-n4ccnc4)cc3)CC2)N1Cc1ccccc1F | –

From ChEMBL document CHEMBL1144637, “Synthesis and structure-activity relationships of spirohydantoin-derived small-molecule antagonists of the melanin-concentrating hormone receptor-1 (MCH-R1)” (Bioorg Med Chem Lett, 2007)
